Results taken from ChEMBL document CHEMBL4689842, “EUbOPEN Chemogenomics Library wave 1” (2021).

System: Fibroblast
Experiment: Multiplex assay against human fibroblast
Type: toxicity, cell-based
Summary of the method: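 Cells were classed with CellPathfinder machine-learning gating, first as Hoechst high-intensity objects or normal cells, then (normal cells) as healthy, pyknosed or fragmented nuclei, and finally (pyknosed cells) as mitotic or apoptotic. Staining of live cells at seeding used Hoechst33342, BioTracker Green Microtubule Cytoskeleton Dye, MitoTracker Red and Annexin V Alexa Fluor 680, with imaging on a CQ1 microscope at 37°C and 5% CO2 after compound addition. Tubulin, mitochondrial-mass and membrane-permeability phenotypes are per cents of healthy-nucleus cells.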

[1] = 12 h, 1 µM, compound concentration 1 uM, replicate 1
[2] = 12 h, 1 µM, compound concentration 1 uM, replicate 2
[3] = 12 h, 10 µM, compound concentration 10 uM, replicate 1
[4] = 12 h, 10 µM, compound concentration 10 uM, replicate 2
[5] = 24 h, 1 µM, compound concentration 1 uM, replicate 1
[6] = 24 h, 1 µM, compound concentration 1 uM, replicate 2
[7] = 24 h, 10 µM, compound concentration 10 uM, replicate 1
[8] = 24 h, 10 µM, compound concentration 10 uM, replicate 2
[9] = 48 h, 1 µM, compound concentration 1 uM, replicate 1
[10] = 48 h, 1 µM, compound concentration 1 uM, replicate 2
[11] = 48 h, 10 µM, compound concentration 10 uM, replicate 1
[12] = 48 h, 10 µM, compound concentration 10 uM, replicate 2

COC(=O)C1=C(C)NC(C)=C(C(=O)OCCCN2CCC(c3ccccc3)(c3ccccc3)CC2)[C@H]1c1cccc([N+](=O)[O-])c1 [NIGULDIPINE]
Population Apoptotic (%) [1]: 65% | Population Fragmented Nuclei (%) [1]: 17% | Population Healthy Nuclei (%) [1]: 45% | Population Hoechst High Intensity Objects (%) [1]: 12% | Population Membrane Permeable-Phenotype (%) [1]: 2% | Population Mitochondria Different-Phenotype (%) [1]: 85% | Population Mitotic Cells (%) [1]: 34% | Population Normal (%) [1]: 87% | Population Pyknosed Nuclei (%) [1]: 36% | Population Tubulin-Different-Phenotype (%) [1]: 100% | Total Cell Count [1]: 99 | Population Apoptotic (%) [2]: 91% | Population Fragmented Nuclei (%) [2]: 6% | Population Healthy Nuclei (%) [2]: 78% | Population Hoechst High Intensity Objects (%) [2]: 9% | Population Membrane Permeable-Phenotype (%) [2]: 66% | Population Mitochondria Different-Phenotype (%) [2]: 100% | Population Mitotic Cells (%) [2]: 8% | Population Normal (%) [2]: 90% | Population Pyknosed Nuclei (%) [2]: 15% | Total Cell Count [2]: 945 | Population Apoptotic (%) [3]: 65% | Population Fragmented Nuclei (%) [3]: 19% | Population Healthy Nuclei (%) [3]: 10% | Population Hoechst High Intensity Objects (%) [3]: 16% | Population Membrane Permeable-Phenotype (%) [3]: 63% | Population Mitochondria Different-Phenotype (%) [3]: 18% | Population Mitotic Cells (%) [3]: 34% | Population Normal (%) [3]: 83% | Population Pyknosed Nuclei (%) [3]: 69% | Population Tubulin-Different-Phenotype (%) [3]: 72% | Total Cell Count [3]: 124 | Population Apoptotic (%) [4]: 76% | Population Fragmented Nuclei (%) [4]: 67% | Population Healthy Nuclei (%) [4]: 3% | Population Hoechst High Intensity Objects (%) [4]: 12% | Population Membrane Permeable-Phenotype (%) [4]: 100% | Population Mitochondria Different-Phenotype (%) [4]: 50% | Population Mitotic Cells (%) [4]: 23% | Population Normal (%) [4]: 87% | Population Pyknosed Nuclei (%) [4]: 29% | Population Tubulin-Different-Phenotype (%) [4]: 100% | Total Cell Count [4]: 87 | Population Apoptotic (%) [5]: 76% | Population Fragmented Nuclei (%) [5]: 25% | Population Healthy Nuclei (%) [5]: 53% | Population Hoechst High Intensity Objects (%) [5]: 13% | Population Membrane Permeable-Phenotype (%) [5]: 7% | Population Mitochondria Different-Phenotype (%) [5]: 85% | Population Mitotic Cells (%) [5]: 23% | Population Normal (%) [5]: 86% | Population Pyknosed Nuclei (%) [5]: 20% | Population Tubulin-Different-Phenotype (%) [5]: 90% | Total Cell Count [5]: 117 | Population Apoptotic (%) [6]: 77% | Population Fragmented Nuclei (%) [6]: 7% | Population Healthy Nuclei (%) [6]: 65% | Population Hoechst High Intensity Objects (%) [6]: 5% | Population Membrane Permeable-Phenotype (%) [6]: 96% | Population Mitochondria Different-Phenotype (%) [6]: 100% | Population Mitotic Cells (%) [6]: 22% | Population Normal (%) [6]: 94% | Population Pyknosed Nuclei (%) [6]: 27% | Population Tubulin-Different-Phenotype (%) [6]: 100% | Total Cell Count [6]: 948 | Population Apoptotic (%) [7]: 79% | Population Fragmented Nuclei (%) [7]: 29% | Population Healthy Nuclei (%) [7]: 10% | Population Hoechst High Intensity Objects (%) [7]: 22% | Population Membrane Permeable-Phenotype (%) [7]: 27% | Population Mitochondria Different-Phenotype (%) [7]: 27% | Population Mitotic Cells (%) [7]: 20% | Population Normal (%) [7]: 77% | Population Pyknosed Nuclei (%) [7]: 59% | Population Tubulin-Different-Phenotype (%) [7]: 54% | Total Cell Count [7]: 135 | Population Apoptotic (%) [8]: 100% | Population Fragmented Nuclei (%) [8]: 40% | Population Healthy Nuclei (%) [8]: 25% | Population Hoechst High Intensity Objects (%) [8]: 11% | Population Membrane Permeable-Phenotype (%) [8]: 100% | Population Mitochondria Different-Phenotype (%) [8]: 100% | Population Mitotic Cells (%) [8]: 0% | Population Normal (%) [8]: 88% | Population Pyknosed Nuclei (%) [8]: 33% | Population Tubulin-Different-Phenotype (%) [8]: 100% | Total Cell Count [8]: 85 | Population Apoptotic (%) [9]: 80% | Population Fragmented Nuclei (%) [9]: 47% | Population Healthy Nuclei (%) [9]: 44% | Population Hoechst High Intensity Objects (%) [9]: 11% | Population Membrane Permeable-Phenotype (%) [9]: 1% | Population Mitochondria Different-Phenotype (%) [9]: 70% | Population Mitotic Cells (%) [9]: 20% | Population Normal (%) [9]: 88% | Population Pyknosed Nuclei (%) [9]: 7% | Population Tubulin-Different-Phenotype (%) [9]: 80% | Total Cell Count [9]: 143 | Population Apoptotic (%) [10]: 0% | Population Fragmented Nuclei (%) [10]: 61% | Population Healthy Nuclei (%) [10]: 38% | Population Hoechst High Intensity Objects (%) [10]: 21% | Population Membrane Permeable-Phenotype (%) [10]: 0% | Population Mitochondria Different-Phenotype (%) [10]: 71% | Population Mitotic Cells (%) [10]: 0% | Population Normal (%) [10]: 78% | Population Pyknosed Nuclei (%) [10]: 0% | Population Tubulin-Different-Phenotype (%) [10]: 86% | Total Cell Count [10]: 126 | Population Apoptotic (%) [11]: 82% | Population Fragmented Nuclei (%) [11]: 48% | Population Healthy Nuclei (%) [11]: 22% | Population Hoechst High Intensity Objects (%) [11]: 28% | Population Membrane Permeable-Phenotype (%) [11]: 31% | Population Mitochondria Different-Phenotype (%) [11]: 22% | Population Mitotic Cells (%) [11]: 17% | Population Normal (%) [11]: 71% | Population Pyknosed Nuclei (%) [11]: 29% | Population Tubulin-Different-Phenotype (%) [11]: 27% | Total Cell Count [11]: 138 | Population Apoptotic (%) [12]: 90% | Population Fragmented Nuclei (%) [12]: 68% | Population Healthy Nuclei (%) [12]: 17% | Population Hoechst High Intensity Objects (%) [12]: 31% | Population Membrane Permeable-Phenotype (%) [12]: 57% | Population Mitochondria Different-Phenotype (%) [12]: 64% | Population Mitotic Cells (%) [12]: 9% | Population Normal (%) [12]: 68% | Population Pyknosed Nuclei (%) [12]: 13% | Population Tubulin-Different-Phenotype (%) [12]: 21% | Total Cell Count [12]: 115
